Published values from different studies.
Each line is one published result; the experiments were not run side by side.
Target: 3-phosphoinositide-dependent protein kinase 1 (PDPK1, Homo sapiens, UniProt O15530)
Residues used in one study (O15530 1-556): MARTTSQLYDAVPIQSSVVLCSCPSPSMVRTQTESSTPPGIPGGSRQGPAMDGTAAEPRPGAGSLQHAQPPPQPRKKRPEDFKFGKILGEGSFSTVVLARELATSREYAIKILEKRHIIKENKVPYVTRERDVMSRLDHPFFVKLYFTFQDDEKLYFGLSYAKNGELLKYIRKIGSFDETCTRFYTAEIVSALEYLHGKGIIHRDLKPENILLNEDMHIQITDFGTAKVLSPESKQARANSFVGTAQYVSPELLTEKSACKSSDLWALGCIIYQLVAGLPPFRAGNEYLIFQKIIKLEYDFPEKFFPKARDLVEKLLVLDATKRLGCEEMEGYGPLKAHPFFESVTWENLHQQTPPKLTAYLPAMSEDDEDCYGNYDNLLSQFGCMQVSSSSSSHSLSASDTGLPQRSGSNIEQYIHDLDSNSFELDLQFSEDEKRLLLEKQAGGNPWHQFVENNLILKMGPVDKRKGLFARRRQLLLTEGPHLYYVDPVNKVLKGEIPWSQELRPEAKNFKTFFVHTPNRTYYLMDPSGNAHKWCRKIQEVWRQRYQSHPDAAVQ

| SMILES | assay | conditions | measurement | result |
| --- | --- | --- | --- | --- |
| Cc1c(NC(=O)c2cc(C(N)=O)nc3cc(F)ccc23)c(C(F)(F)F)nn1Cc1ccc(C(C)(C)C)cc1 | cell-free assay, competition with immobilised ligand | 1 µM | remaining binding | 94% |
| Cn1c(=O)n(-c2ccc(C(C)(C)C#N)cc2)c2c3cc(-c4cnc5ccccc5c4)ccc3ncc21 | enzyme activity, inhibitor | 10 µM | remaining activity | 98% |
| Nc1ncnc2occ(-c3ccc(NC(=O)Nc4cc(C(F)(F)F)ccc4F)cc3)c12 | cell-free assay, inhibitor | 20 µM | remaining signal | 4.3% |
| Cc1cnc(NC2CCOCC2)nc1-n1cnc(C(=O)NC(CN)c2cc(F)cc(Cl)c2)c1 (centres unmarked) | enzyme activity, inhibitor, radiometric | 1 µM | remaining activity | 84% |
| CS(=O)(=O)N1CCCC(NC(=O)[C@H](CCC2CCCCC2)NC(=O)c2ccc(CNc3ncnc4c3nnn4-c3ccccc3)cc2)C1 (some centres unmarked) | cell-free assay, competition with immobilised ligand | 0.1 µM | remaining binding | 99% |
| CCCOc1ccc(OC)c(F)c1C(=O)c1ccc(C(=O)N[C@@H]2CNC[C@H]2NC(=O)c2ccc3[nH]ncc3c2)cc1 | enzyme activity, inhibitor | 10 µM | remaining activity | 102% |
| CN(C)C1CCN(CC#Cc2nn(C3CCCC3)c3nc(NCc4ccccc4)ncc23)C1 (centres unmarked) | enzyme activity, inhibitor, FRET | 1 µM | inhibition | 4% |
| O=C1NC(c2ccccn2)Sc2ccccc21 (centres unmarked) | cell-free assay, competition with immobilised ligand | 1 µM | remaining binding | 97% |
| CNC(=O)c1cc(Oc2ccc(NC(=O)Nc3ccc(Cl)c(C(F)(F)F)c3)cc2)ccn1 | cell-free assay, competition with immobilised ligand | 0.1 µM | remaining binding | 100% |
| C#Cc1cccc(Nc2ncnc3cc(OCCOC)c(OCCOC)cc23)c1 | cell-free assay | 0.5 µM | remaining signal | 83.8% |
| c1ccc(N2CCN(Cc3nc4ccccc4[nH]3)CC2)nc1 | binding, competition with immobilised ligand | 1 µM | remaining binding | 89% |
| C[S+]([O-])c1ccc(-c2nc(-c3ccncc3)c(-c3ccc(F)cc3)[nH]2)cc1 (centres unmarked) | cell-free assay | 0.5 µM | remaining signal | 96.3% |
| Nc1nc(NC2CCCCC2)sc1C(=O)c1ccccc1 | enzyme activity, inhibitor | 10 µM | remaining activity | 106% |
| N#CCCc1ccc2c(c1)-c1[nH]c3ccc([N+](=O)[O-])cc3c1CC(=O)N2 | cell-free assay | 0.5 µM | remaining signal | 79.8% |
| CC(C)(C)c1nc(-c2cccc(NS(=O)(=O)c3c(F)cccc3F)c2F)c(-c2ccnc(N)n2)s1 | enzyme activity, inhibitor, radiometric | 1 µM | remaining activity | 94% |
| COc1cc(Nc2cnc(C#N)c(O[C@H](C)CN(C)C)n2)ncc1-c1cnn(C)c1 | enzyme activity, inhibitor, radiometric | 10 µM | remaining activity | 76% |
| O=C(O)c1cc(-c2ccc(C3CCNCC3)cc2)c2ccc(-c3ccc(C(F)(F)F)cc3)cc2c1 | cell-free assay, competition with immobilised ligand | 1 µM | remaining binding | 100% |
| CC(C)(C)c1nc2c3cc[nH]c(=O)c3c3cc(F)ccc3c2[nH]1 | cell-free assay | 0.5 µM | remaining signal | 27% |
| CC(C)(O)[C@H]1CC[C@H](Nc2ccc3ncc(-c4cccc(C(F)(F)F)c4)n3n2)CC1 | enzyme activity, inhibitor | 1 µM | remaining activity | 105% |
| COc1cccc(CNC(=O)c2nc3scc(COCc4ccc(C(=O)O)cc4)c3c(=O)[nH]2)c1 | cell-free assay, competition with immobilised ligand | 1 µM | remaining binding | 87.8% |
| COc1ccc(COc2ccc(Cc3cnc(N)nc3N)cc2OC)cc1 | cell-free assay | 0.5 µM | remaining signal | 89.4% |
| FC(F)c1nc2ccccc2n1-c1nc(N2CCOCC2)nc(N2CCOCC2)n1 | enzyme activity, inhibitor | 10 µM | remaining activity | 92% |
| Cc1nc(N2CC[C@@H](O)C2)ncc1-c1cc(C(F)(F)F)cc2[nH]ncc12 | binding, competition with immobilised ligand | 1 µM | remaining binding | 100% |
| O=C(Nc1cnn(-c2csc(C(=O)NC3COC3)c2)c1)Nc1c(F)cccc1Cl | enzyme activity, inhibitor | 5 µM | remaining activity | 99.6% |
| CC(C)CC(=O)N1CCc2nc(-c3ccc(Br)cc3)nc(N(C)Cc3ccccc3)c2C1 | cell-free assay, competition with immobilised ligand | 0.1 µM | remaining binding | 100% |
| O=C(Nc1cnn(-c2csc(C(=O)NC3COC3)c2)c1)Nc1ccccc1Cl | enzyme activity, inhibitor | 5 µM | remaining activity | 101% |
